Drawing on ChEMBL document CHEMBL5247621, “From dopamine 4 to sigma 1: Synthesis, SAR and biological characterization of a piperidine scaffold of σ1 modulators” (Eur J Med Chem, 2022), this text covers Ki, Activity and Fu for eight compounds.

The Ki is a measure of affinity in units of concentration, obtained from inhibition or displacement.

The target of the first series is Sigma non-opioid intracellular receptor 1 (Homo sapiens, UniProt Q99720). Description: Displacement of [3H] Pentazocine from sigma 1 receptor in HEK293 cell membrane. The format is cell membranes. Conditions: read-out: Ki. For orientation: In a radioligand displacement assay an active substance lowers the binding of a labelled ligand.
Sigma non-opioid intracellular receptor 1, sequence (Q99720 whole entry): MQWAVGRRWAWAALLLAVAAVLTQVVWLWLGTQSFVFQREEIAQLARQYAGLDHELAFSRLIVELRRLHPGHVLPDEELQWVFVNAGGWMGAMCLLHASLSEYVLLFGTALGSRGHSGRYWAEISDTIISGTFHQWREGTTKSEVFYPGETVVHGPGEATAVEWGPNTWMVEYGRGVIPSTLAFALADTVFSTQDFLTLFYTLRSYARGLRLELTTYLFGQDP
Regarding `COc1ccc(CN2CCC[C@H](OCc3cccc(F)c3)C2)cc1F`, the inhibitory constant (Ki) is 4.3 nM.

Turning to `COc1ccc(CN2CCC[C@H](OCc3ccc(C)cc3)C2)cc1F`, the inhibition constant Ki was found to be 5.5 nM.

With `FC(F)(F)Oc1cccc(CO[C@H]2CCCN(Cc3cn4ccccc4n3)C2)c1`, the inhibition constant (Ki) is 35 nM.

For the compound `Fc1ccc2c(CN3CCC(F)(F)[C@H](CCc4ccccc4)C3)c[nH]c2c1`, the Ki worked out at 52 nM.

As for `Cc1cccc(CO[C@H]2CCCN(Cc3cc4ccc(Cl)cc4[nH]3)C2)n1`, the Ki came out at 52 nM.

Turning to `FC(F)(F)c1cccc(COC2CCN(Cc3cn4ccccc4n3)CC2)c1`, the inhibitory constant (Ki) came out at 3.5 nM.

As for `Cn1cnc2cc(CN3CCC(OCc4ccc(Cl)c(F)c4)CC3)ccc21`, the Ki amounted to 31 nM.

In the case of `Cn1cnc2cc(CN3CCC(OCc4cccc(C(F)(F)F)c4)CC3)ccc21`, the Ki is 12 nM.

The next series deals with T1, D(4) dopamine receptor (Homo sapiens) (UniProt P21917).
T1 sequence (whole entry): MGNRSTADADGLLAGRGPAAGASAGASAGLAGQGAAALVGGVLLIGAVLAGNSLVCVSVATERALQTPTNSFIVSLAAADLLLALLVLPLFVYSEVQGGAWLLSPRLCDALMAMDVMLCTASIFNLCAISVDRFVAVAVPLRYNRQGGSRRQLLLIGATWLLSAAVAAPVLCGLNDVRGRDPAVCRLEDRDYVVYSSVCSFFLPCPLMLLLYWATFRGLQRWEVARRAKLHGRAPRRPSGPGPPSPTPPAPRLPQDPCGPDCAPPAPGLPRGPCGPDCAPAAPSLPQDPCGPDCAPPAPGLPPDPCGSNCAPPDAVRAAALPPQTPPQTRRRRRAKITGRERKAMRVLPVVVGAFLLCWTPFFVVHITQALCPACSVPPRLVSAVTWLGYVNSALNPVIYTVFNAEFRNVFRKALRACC
Description: Displacement of [3H]N-methylspiperone from D4 receptor in HEK293 cell membrane assessed as inhibition constant at 10 uM relative to control. The format is cell membranes. Details: scale not given: the % may be the effect or the level left.
Conditions: not given
As for `Cn1cnc2cc(CN3CCC(OCc4ccc(Cl)c(F)c4)CC3)ccc21`, the Activity is 48%.

Test system in the next series: not listed separately
Description: Plasma protein binding in mouse assessed as unbound fraction. The format is ADME.
Conditions: not given
The essentials: (§1)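 Plasma protein binding by equilibrium dialysis in human or mouse plasma, reported as fraction unbound (fu).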
Regarding `COc1ccc(CN2CCC[C@H](OCc3ccc(C)cc3)C2)cc1F`, the Fu stood at 2.5%.

As for `FC(F)(F)c1cccc(COC2CCN(Cc3cn4ccccc4n3)CC2)c1`, the Fu is listed as 8.8%.

As to `Cn1cnc2cc(CN3CCC(OCc4ccc(Cl)c(F)c4)CC3)ccc21`, the Fu is on record as 75%.

The next series concerns the target T2, D(4) dopamine receptor (Homo sapiens, UniProt P21917).
T2 sequence (P21917 whole entry): T1 sequence (whole entry)
Description: Displacement of [3H]N-methylspiperone from D4 receptor in HEK293 cell membrane. The format is cell membranes. Conditions: read-out: Ki.
For `Fc1ccc2c(CN3CCC(F)(F)[C@H](CCc4ccccc4)C3)c[nH]c2c1`, the Ki came out at 3.5 nM.

In the case of `FC(F)(F)c1cccc(COC2CCN(Cc3cn4ccccc4n3)CC2)c1`, the Ki was 175 nM.

Test system in another series: not listed separately
Description: Plasma protein binding in human assessed as unbound fraction. The format is ADME, cell-free.
Conditions: not given
The procedure, abridged:
as §1
For `COc1ccc(CN2CCC[C@H](OCc3ccc(C)cc3)C2)cc1F`, the Fu is listed as 1.3%.

As to `FC(F)(F)c1cccc(COC2CCN(Cc3cn4ccccc4n3)CC2)c1`, the Fu came out at 2.2%.

For `Cn1cnc2cc(CN3CCC(OCc4ccc(Cl)c(F)c4)CC3)ccc21`, the Fu amounted to 13%.
